Results: ChEMBL document CHEMBL1140869, “Organocatalyzed highly atom economic one pot synthesis of tetrahydropyridines as antimalarials” (2009)
≈ marks a conversion by molar mass, not a printed value.

Legend:
Format in all cases: functional
Plasmodium falciparum [1] = assay: Antimalarial schizonticidal activity against Plasmodium falciparum 3D7 infected erythrocytes at 10 ug/ml after 30-39 hrs
Method in brief: (§1)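 Schizont maturation test (WHO protocol, minor modifications): drug dilutions in complete RPMI 1640 with parasite added. Final culture was 3–4% hematocrit and 1.0–2.0% parasitized erythrocytes (>95% rings), with 0.5% AlbuMax II and 15 µM hypoxanthine. Incubated 30–39 h at 37 °C under 5% CO2. Giemsa-stained thin smears were scored for schizont maturation relative to untreated controls, giving % schizont inhibition at each concentration.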

Plasmodium falciparum [2] = assay: Antimalarial schizonticidal activity against Plasmodium falciparum 3D7 infected erythrocytes at 5 ug/ml after 30-39 hrs; method in brief: as §1
Plasmodium falciparum [3] = assay: Antimalarial schizonticidal activity against Plasmodium falciparum 3D7 infected erythrocytes at 2.5 ug/ml after 30-39 hrs; method in brief: as §1
Plasmodium falciparum [4] = assay: Antimalarial schizonticidal activity against Plasmodium falciparum 3D7 infected erythrocytes at 1.25 ug/ml after 30-39 hrs; method in brief: as §1
Plasmodium falciparum [5] = assay: Antimalarial schizonticidal activity against Plasmodium falciparum 3D7 infected erythrocytes at 0.78 ug/ml after 30-39 hrs; method in brief: as §1
Plasmodium falciparum [6] = assay: Antimalarial schizonticidal activity against Plasmodium falciparum 3D7 infected erythrocytes at 0.39 ug/ml after 30-39 hrs; method in brief: as §1
Plasmodium falciparum [7] = assay: Antimalarial schizonticidal activity against Plasmodium falciparum 3D7 infected erythrocytes at 0.09 ug/ml after 30-39 hrs; method in brief: as §1
Plasmodium falciparum [8] = assay: Antimalarial activity schizonticidal against Plasmodium falciparum 3D7 infected erythrocytes at 0.05 ug/ml after 30-39 hrs; method in brief: as §1
Plasmodium falciparum [9] = assay: Antimalarial schizonticidal activity against Plasmodium falciparum 3D7 infected erythrocytes at 0.19 ug/ml after 30-39 hrs; method in brief: as §1
Plasmodium falciparum [10] = assay: Antimalarial schizonticidal activity against Plasmodium falciparum 3D7 infected erythrocytes after 30-39 hrs; method in brief: as §1

SMILES | inhibition at 10 µg/mL (Plasmodium falciparum [1]) | inhibition at 5 µg/mL (Plasmodium falciparum [2]) | inhibition at 2.5 µg/mL (Plasmodium falciparum [3]) | inhibition at 1.25 µg/mL (Plasmodium falciparum [4]) | inhibition at 0.78 µg/mL (Plasmodium falciparum [5]) | inhibition at 0.39 µg/mL (Plasmodium falciparum [6]) | inhibition at 0.09 µg/mL (Plasmodium falciparum [7]) | inhibition at 0.05 µg/mL (Plasmodium falciparum [8]) | inhibition at 0.19 µg/mL (Plasmodium falciparum [9]) | MIC (Plasmodium falciparum [10])
CCOC(=O)C1=C(Nc2ccc(OC)cc2)CC(c2cccc(Cl)c2)N(c2ccc(OC)cc2)C1c1cccc(Cl)c1 (centres undefined) | 100% | 92% | 50% | 16% | – | – | – | – | – | –
COC(=O)C1=C(Nc2ccc(Cl)cc2)CC(c2ccc(OC)cc2)N(c2ccc(Cl)cc2)C1c1ccc(OC)cc1 (centres undefined) | 100% | 100% | 100% | 100% | 95% | 75% | 33% | 16% | 41% | –
COC(=O)C1=C(Nc2ccc(OC)cc2)CC(c2ccc(Br)cc2)N(c2ccc(OC)cc2)C1c1ccc(Br)cc1 (centres undefined) | 100% | 100% | 95% | 33% | – | – | – | – | – | –
COC(=O)C1=C(Nc2ccc(OC)cc2)CC(c2ccc(OC)cc2)N(c2ccc(OC)cc2)C1c1ccc(OC)cc1 (centres undefined) | 100% | 100% | 90% | 86% | – | – | – | – | – | –
COC(=O)C1=C(Nc2ccccc2)CC(c2ccc(OCc3ccccc3)cc2)N(c2ccccc2)C1c1ccc(OCc2ccccc2)cc1 (centres undefined) | 23% | 2% | 2% | 0% | – | – | – | – | – | –
COC(=O)C1=C(Nc2ccc(OC)cc2)CC(c2cccc(Cl)c2)N(c2ccc(OC)cc2)C1c1cccc(Cl)c1 (centres undefined) | 100% | 100% | 100% | 33% | – | – | – | – | – | –
COC(=O)C1=C(Nc2ccccc2)CC(c2ccc(OC)cc2)N(c2ccccc2)C1c1ccc(OC)cc1 (centres undefined) | 100% | 100% | 100% | 100% | 94% | 67% | 45% | 25% | 47% | –
COC(=O)C1=C(Nc2ccc(Cl)cc2)CC(c2ccc(Br)cc2)N(c2ccc(Cl)cc2)C1c1ccc(Br)cc1 (centres undefined) | 33% | 0% | 0% | 0% | – | – | – | – | – | –
COC(=O)C1=C(Nc2ccccc2)CC(c2ccc(F)cc2)N(c2ccccc2)C1c1ccc(F)cc1 (centres undefined) | 100% | 100% | 100% | 100% | 100% | 100% | 33% | 16% | 75% | –
COC(=O)C1=C(Nc2ccccc2)CC(c2ccc(Br)cc2)N(c2ccccc2)C1c1ccc(Br)cc1 (centres undefined) | 100% | 100% | 85% | 46% | – | – | – | – | – | –
CCOC(=O)C1=C(Nc2ccc(Cl)cc2)CC(c2ccc(Cl)cc2)N(c2ccc(Cl)cc2)C1c1ccc(Cl)cc1 (centres undefined) | 83% | 66% | 0% | 0% | – | – | – | – | – | –
CCOC(=O)C1=C(Nc2ccc(OC)cc2)CC(c2ccccc2)N(c2ccc(OC)cc2)C1c1ccccc1 (centres undefined) | 100% | 100% | 100% | 100% | 66% | 33% | 0% | 0% | 0% | –
CCOC(=O)C1=C(Nc2ccccc2)CC(c2ccccc2)N(c2ccccc2)C1c1ccccc1 (centres undefined) | 100% | 100% | 92% | 25% | – | – | – | – | – | –
COC(=O)C1=C(Nc2ccccc2)CC(c2ccccc2)N(c2ccccc2)C1c1ccccc1 (centres undefined) | 100% | 100% | 100% | 100% | 96% | 90% | 0% | 0% | 33% | –
COC(=O)C1=C(Nc2ccccc2)CC(c2cccc(Cl)c2)N(c2ccccc2)C1c1cccc(Cl)c1 (centres undefined) | 100% | 81% | 81% | 46% | – | – | – | – | – | –
CCOC(=O)C1=C(Nc2ccc(Cl)cc2)CC(c2cccs2)N(c2ccc(Cl)cc2)C1c1cccs1 (centres undefined) | 100% | 100% | 93% | 86% | – | – | – | – | – | –
COC(=O)C1=C(Nc2ccc(OC)cc2)CC(c2cccs2)N(c2ccc(OC)cc2)C1c1cccs1 (centres undefined) | 100% | 100% | 100% | 100% | 100% | 100% | 25% | 16% | 75% | –
COC(=O)C1=C(Nc2ccc(Br)cc2)CC(c2ccc(OC)cc2)N(c2ccc(Br)cc2)C1c1ccc(OC)cc1 (centres undefined) | 100% | 100% | 91% | 25% | – | – | – | – | – | –
COC(=O)C1=C(Nc2ccc(OC)cc2)CC(c2ccc(F)cc2)N(c2ccc(OC)cc2)C1c1ccc(F)cc1 (centres undefined) | 100% | 100% | 100% | 100% | 100% | 100% | 100% | 91% | 100% | –
COC(=O)C1=C(Nc2ccc(Cl)cc2)CC(c2ccc(F)cc2)N(c2ccc(Cl)cc2)C1c1ccc(F)cc1 (centres undefined) | 100% | 100% | 100% | 93% | – | – | – | – | – | –
CCOC(=O)C1=C(Nc2ccccc2)CC(c2cccnc2)N(c2ccccc2)C1c1cccnc1 (centres undefined) | 100% | 100% | 100% | 100% | 100% | 100% | 42% | 42% | 97% | –
CCN(CC)CCCC(C)Nc1ccnc2cc(Cl)ccc12 (centres undefined) [CHLOROQUINE] | 100% | 100% | 97% | 86% | 100% | 100% | 86% | 54% | 97% | 0.025 µg/mL (≈ 0.0782 µM)
